Laboratory results published in ChEMBL document CHEMBL5705899 (Biochem J, 2014).
Activity calls are given as the source filed them. The rule behind the calls is not given here.

Legend:
[1] = target: Serine/threonine-protein kinase Nek4 (Homo sapiens) (UniProt P51957); test: Inhibition of human NEK4 at 1 uM using MBP as substrate in presence of 33P-ATP by ProQinase assay
[2] = system: Serine/threonine-protein kinase Sgk1 (Homo sapiens), O00141 [S422D]; details: Sf21, dose 1.0 µM, time 30.0 min
[3] = target: Ephrin type-B receptor 4 (Homo sapiens) (UniProt P54760); test: Inhibition of human EPHB4 at 1 uM using polyEY as substrate in presence of 33P-ATP by ProQinase assay
[4] = target: Maternal embryonic leucine zipper kinase (Homo sapiens) (UniProt Q14680); test: Inhibition of human MELK at 1 uM using RBER-CHKtide as substrate in presence of 33P-ATP by ProQinase assay
[5] = target: Serine/threonine-protein kinase Nek3 (Homo sapiens) (UniProt P51956); test: Inhibition of human NEK3 at 1 uM using RBER-CHKtide as substrate in presence of 33P-ATP by ProQinase assay
[6] = target: Casein kinase I isoform gamma-1 (Homo sapiens) (UniProt Q9HCP0); test: Inhibition of human CK1gamma1 at 1 uM using casein as substrate in presence of 33P-ATP by ProQinase assay
[7] = target: Mast/stem cell growth factor receptor Kit (Homo sapiens) (UniProt P10721); test: Inhibition of human KIT at 1 uM using polyEY as substrate in presence of 33P-ATP by ProQinase assay
[8] = target: Serine/threonine-protein kinase D3 (Homo sapiens) (UniProt O94806); test: Inhibition of human PKCnu at 1 uM using bio-4xCHKT as substrate in presence of 33P-ATP by ProQinase assay
[9] = target: Casein kinase 2 (Homo sapiens) (UniProt P67870+P68400+P19784+Q8NEV1); test: Inhibition of CK2 (unknown origin) assessed as remaining activity at 1 uM relative to control; assay type: protein assay
Outline: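 Dundee panel of 140 protein kinases, tested at a single 1 μM concentration. Each assay was run in triplicate. Remaining activity is expressed relative to a control reaction without inhibitor, as mean ± S.D. Conditions for each kinase were those of the screening centre.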

[10] = target: Serine/threonine-protein kinase PLK4 (Homo sapiens) (UniProt O00444); test: Inhibition of human SAK at 1 uM using p38-alpha KA as substrate in presence of 33P-ATP by ProQinase assay
[11] = target: CDK9/cyclin T1 (Homo sapiens) (UniProt O60563+P50750); test: Inhibition of human CDK9/CyclinT1 at 1 uM using RBER-CHKtide as substrate in presence of 33P-ATP by ProQinase assay; assay type: protein-complex assay
[12] = target: Protein kinase C theta type (Homo sapiens) (UniProt Q04759); test: Inhibition of human PKCtheta at 1 uM using 3xChocktide-PKC as substrate in presence of 33P-ATP by ProQinase assay
[13] = target: Non-receptor tyrosine-protein kinase TYK2 (Homo sapiens) (UniProt P29597); test: Inhibition of human TYK2 at 1 uM using poly(Ala,Glu,Lys,Tyr) as substrate in presence of 33P-ATP by ProQinase assay
[14] = target: LIM domain kinase 2 (Homo sapiens) (UniProt P53671); test: Inhibition of human LIMK2 at 1 uM using CFL1 as substrate in presence of 33P-ATP by ProQinase assay
[15] = target: Serine/threonine-protein kinase tousled-like 2 (Homo sapiens) (UniProt Q86UE8); test: Inhibition of human TLK2 at 1 uM using RB-S6P as substrate in presence of 33P-ATP by ProQinase assay
[16] = target: Ribosomal protein S6 kinase alpha-4 (Homo sapiens) (UniProt O75676); test: Inhibition of human RPS6KA4 at 1 uM using RBER-CHKtide as substrate in presence of 33P-ATP by ProQinase assay
[17] = target: Interleukin-1 receptor-associated kinase 4 (Homo sapiens) (UniProt Q9NWZ3); test: (§1) Inhibition of recombinant human N-terminal GST-tagged IRAK4 (140 to 460 residues) expressed in Escherichia coli assessed as remaining activity at 1 uM using MBP as substrate incubated for 30 mins in presence of [gamma-33P]ATP by filter binding method relative to control
[18] = system: RAC-beta serine/threonine-protein kinase (Homo sapiens), P31751 [S474D]; test: Inhibition of recombinant human N-terminal His6-tagged PKBbeta S474D mutant (120 to 481 residues) expressed in baculovirus infected Sf21 cells assessed as remaining activity at 1 uM using crosstide peptide as substrate incubated for 30 mins in presence of [gamma-33P]ATP by filter binding method relative to control
[19] = target: Ephrin type-B receptor 3 (Homo sapiens) (UniProt P54753); test: Inhibition of recombinant human N-terminal His6-tagged EPHB3 (561 to 998 residues) expressed in Escherichia coli assessed as remaining activity at 1 uM using Poly(Glu, Tyr) as substrate incubated for 30 mins in presence of [gamma-33P]ATP by filter binding method relative to control
[20] = target: SRSF protein kinase 2 (Homo sapiens) (UniProt P78362); test: Inhibition of human SRPK2 at 1 uM using MBP as substrate in presence of 33P-ATP by ProQinase assay
[21] = target: Tyrosine-protein kinase receptor TYRO3 (Homo sapiens) (UniProt Q06418); test: Inhibition of human TYRO3 at 1 uM using PolyEY as substrate in presence of 33P-ATP by ProQinase assay
[22] = target: Tyrosine-protein kinase BTK (Homo sapiens) (UniProt Q06187); test: Inhibition of recombinant human N-terminal His6-tagged BTK (2 to 659 residues) expressed in baculovirus infected Sf21 cells assessed as remaining activity at 1 uM using KVEKIGEGTYGVVYK as substrate incubated for 30 mins in presence of [gamma-33P]ATP by filter binding method relative to control
[23] = target: Ephrin type-A receptor 1 (Homo sapiens) (UniProt P21709); test: Inhibition of human EPHA1 at 1 uM using polyEY as substrate in presence of 33P-ATP by ProQinase assay
[24] = target: Serine/threonine-protein kinase 16 (Homo sapiens) (UniProt O75716); test: Inhibition of human TSF1 at 1 uM using casein as substrate in presence of 33P-ATP by ProQinase assay
[25] = target: CDK2/Cyclin A2 (Homo sapiens) (UniProt P24941+P20248); test: as §1, with “CDK2 (2” for “IRAK4 (140”, “298 residues)/N-terminal GST-tagged Cyclin A2 (171 to 432” for “460”, “YSPTSPSYSPTSPSYSPTSPKKK” for “MBP”
[26] = target: Testis-specific serine/threonine-protein kinase 1 (Homo sapiens) (UniProt Q9BXA7); test: Inhibition of recombinant human N-terminal GST-tagged TSSK1 (1 to 367 residues) expressed in Escherichia coli assessed as remaining activity at 1 uM using KKKVSRSGLYRSPSMPENLNRPR as substrate incubated for 30 mins in presence of [gamma-33P]ATP by filter binding method relative to control

Sequence of Maternal embryonic leucine zipper kinase (Homo sapiens) (Q14680 whole entry, looked up): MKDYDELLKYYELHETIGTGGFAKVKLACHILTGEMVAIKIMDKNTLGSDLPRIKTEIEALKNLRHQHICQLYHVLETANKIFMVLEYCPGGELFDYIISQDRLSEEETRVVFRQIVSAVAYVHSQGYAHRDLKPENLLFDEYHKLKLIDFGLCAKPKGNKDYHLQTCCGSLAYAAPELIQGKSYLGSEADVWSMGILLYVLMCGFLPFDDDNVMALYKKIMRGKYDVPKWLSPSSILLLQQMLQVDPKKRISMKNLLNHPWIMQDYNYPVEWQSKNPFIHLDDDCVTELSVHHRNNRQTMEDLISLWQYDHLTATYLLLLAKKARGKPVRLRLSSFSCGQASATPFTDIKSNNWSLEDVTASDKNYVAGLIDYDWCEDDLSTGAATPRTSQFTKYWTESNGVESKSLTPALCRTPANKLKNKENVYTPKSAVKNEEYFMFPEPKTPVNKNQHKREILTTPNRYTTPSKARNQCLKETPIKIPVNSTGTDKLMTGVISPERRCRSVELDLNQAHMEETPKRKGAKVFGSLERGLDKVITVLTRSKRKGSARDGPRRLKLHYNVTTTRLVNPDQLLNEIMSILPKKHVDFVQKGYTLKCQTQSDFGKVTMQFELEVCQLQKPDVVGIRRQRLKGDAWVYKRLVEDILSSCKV
Sequence of Serine/threonine-protein kinase 16 (Homo sapiens) (O75716 whole entry): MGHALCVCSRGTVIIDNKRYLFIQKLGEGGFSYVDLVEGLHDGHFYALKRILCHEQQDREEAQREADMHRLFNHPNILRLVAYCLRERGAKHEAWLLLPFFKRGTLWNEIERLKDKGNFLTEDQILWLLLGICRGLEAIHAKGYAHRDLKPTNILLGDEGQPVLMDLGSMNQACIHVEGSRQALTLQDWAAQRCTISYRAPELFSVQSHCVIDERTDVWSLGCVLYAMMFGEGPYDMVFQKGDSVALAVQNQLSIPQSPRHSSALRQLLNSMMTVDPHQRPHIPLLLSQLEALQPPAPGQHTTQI
Sequence of Ephrin type-B receptor 3 (Homo sapiens) (P54753 whole entry, the tested form may be a part): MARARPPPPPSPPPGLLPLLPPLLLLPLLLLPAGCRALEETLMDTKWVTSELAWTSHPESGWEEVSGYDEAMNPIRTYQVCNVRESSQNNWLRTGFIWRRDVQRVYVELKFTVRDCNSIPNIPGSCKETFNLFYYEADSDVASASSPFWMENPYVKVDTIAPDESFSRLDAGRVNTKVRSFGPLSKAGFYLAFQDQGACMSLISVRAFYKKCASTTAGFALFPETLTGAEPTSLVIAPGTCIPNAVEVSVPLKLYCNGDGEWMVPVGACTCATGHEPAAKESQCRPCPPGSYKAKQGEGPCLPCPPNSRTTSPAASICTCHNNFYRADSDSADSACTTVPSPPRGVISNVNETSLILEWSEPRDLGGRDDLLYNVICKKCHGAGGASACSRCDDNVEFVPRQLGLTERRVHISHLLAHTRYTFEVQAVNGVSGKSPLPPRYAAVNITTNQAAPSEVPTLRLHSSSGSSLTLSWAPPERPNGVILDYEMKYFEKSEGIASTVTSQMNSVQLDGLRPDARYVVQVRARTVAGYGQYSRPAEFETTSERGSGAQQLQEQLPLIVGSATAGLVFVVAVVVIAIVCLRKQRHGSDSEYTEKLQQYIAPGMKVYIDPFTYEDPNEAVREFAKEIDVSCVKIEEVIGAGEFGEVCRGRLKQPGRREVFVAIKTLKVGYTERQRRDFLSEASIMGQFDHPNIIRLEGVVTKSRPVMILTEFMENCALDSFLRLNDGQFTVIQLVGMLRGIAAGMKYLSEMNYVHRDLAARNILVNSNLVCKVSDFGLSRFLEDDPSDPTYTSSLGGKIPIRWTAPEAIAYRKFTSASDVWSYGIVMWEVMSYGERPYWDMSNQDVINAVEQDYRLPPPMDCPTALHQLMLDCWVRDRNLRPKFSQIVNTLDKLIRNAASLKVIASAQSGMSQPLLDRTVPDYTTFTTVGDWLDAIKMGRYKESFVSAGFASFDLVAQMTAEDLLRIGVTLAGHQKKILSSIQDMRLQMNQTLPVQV
Sequence of Tyrosine-protein kinase BTK (Homo sapiens) (Q06187 whole entry, the tested form may be a part): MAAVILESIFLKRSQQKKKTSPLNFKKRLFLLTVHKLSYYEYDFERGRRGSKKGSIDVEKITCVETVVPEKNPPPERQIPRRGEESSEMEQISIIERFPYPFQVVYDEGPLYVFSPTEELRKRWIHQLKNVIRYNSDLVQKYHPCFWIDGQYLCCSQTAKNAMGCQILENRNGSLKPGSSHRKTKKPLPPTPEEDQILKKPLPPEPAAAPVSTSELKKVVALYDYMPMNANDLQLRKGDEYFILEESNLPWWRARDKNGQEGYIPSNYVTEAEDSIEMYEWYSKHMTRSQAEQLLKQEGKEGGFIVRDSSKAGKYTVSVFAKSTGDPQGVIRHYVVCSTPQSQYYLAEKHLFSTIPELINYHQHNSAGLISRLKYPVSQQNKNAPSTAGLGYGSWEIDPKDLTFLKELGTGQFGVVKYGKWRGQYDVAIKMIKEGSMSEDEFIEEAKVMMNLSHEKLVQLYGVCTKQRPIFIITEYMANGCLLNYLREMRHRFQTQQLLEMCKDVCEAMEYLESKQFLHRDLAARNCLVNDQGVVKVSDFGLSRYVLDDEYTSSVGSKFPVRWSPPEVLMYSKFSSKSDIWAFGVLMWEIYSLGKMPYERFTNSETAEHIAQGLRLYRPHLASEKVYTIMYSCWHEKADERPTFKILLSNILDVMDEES
Sequence of Ephrin type-B receptor 4 (Homo sapiens) (P54760 whole entry): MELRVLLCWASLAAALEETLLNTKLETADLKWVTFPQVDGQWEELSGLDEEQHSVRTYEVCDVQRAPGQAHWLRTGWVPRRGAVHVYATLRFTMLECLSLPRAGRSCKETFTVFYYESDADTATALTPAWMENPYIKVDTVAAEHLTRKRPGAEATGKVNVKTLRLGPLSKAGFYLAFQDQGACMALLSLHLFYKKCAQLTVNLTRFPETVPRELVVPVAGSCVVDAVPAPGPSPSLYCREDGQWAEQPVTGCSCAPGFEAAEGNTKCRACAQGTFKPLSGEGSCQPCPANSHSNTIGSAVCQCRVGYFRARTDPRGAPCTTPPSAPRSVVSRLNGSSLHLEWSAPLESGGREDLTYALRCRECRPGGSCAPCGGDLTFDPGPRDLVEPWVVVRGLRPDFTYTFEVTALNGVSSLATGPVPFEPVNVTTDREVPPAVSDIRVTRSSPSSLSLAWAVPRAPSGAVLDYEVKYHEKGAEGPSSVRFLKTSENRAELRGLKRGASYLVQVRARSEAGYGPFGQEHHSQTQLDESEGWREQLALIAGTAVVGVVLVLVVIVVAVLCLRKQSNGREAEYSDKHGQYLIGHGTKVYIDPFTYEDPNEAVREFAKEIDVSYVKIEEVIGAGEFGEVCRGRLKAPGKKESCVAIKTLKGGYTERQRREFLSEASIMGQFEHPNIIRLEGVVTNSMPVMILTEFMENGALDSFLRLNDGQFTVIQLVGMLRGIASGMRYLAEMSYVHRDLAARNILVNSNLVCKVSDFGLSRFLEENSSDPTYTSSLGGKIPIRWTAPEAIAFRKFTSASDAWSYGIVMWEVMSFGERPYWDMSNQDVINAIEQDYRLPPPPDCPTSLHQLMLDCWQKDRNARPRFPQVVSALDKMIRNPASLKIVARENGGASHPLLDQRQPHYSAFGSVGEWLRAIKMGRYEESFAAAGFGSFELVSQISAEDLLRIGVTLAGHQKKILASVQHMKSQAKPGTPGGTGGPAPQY
Sequence of Serine/threonine-protein kinase PLK4 (Homo sapiens) (O00444 whole entry): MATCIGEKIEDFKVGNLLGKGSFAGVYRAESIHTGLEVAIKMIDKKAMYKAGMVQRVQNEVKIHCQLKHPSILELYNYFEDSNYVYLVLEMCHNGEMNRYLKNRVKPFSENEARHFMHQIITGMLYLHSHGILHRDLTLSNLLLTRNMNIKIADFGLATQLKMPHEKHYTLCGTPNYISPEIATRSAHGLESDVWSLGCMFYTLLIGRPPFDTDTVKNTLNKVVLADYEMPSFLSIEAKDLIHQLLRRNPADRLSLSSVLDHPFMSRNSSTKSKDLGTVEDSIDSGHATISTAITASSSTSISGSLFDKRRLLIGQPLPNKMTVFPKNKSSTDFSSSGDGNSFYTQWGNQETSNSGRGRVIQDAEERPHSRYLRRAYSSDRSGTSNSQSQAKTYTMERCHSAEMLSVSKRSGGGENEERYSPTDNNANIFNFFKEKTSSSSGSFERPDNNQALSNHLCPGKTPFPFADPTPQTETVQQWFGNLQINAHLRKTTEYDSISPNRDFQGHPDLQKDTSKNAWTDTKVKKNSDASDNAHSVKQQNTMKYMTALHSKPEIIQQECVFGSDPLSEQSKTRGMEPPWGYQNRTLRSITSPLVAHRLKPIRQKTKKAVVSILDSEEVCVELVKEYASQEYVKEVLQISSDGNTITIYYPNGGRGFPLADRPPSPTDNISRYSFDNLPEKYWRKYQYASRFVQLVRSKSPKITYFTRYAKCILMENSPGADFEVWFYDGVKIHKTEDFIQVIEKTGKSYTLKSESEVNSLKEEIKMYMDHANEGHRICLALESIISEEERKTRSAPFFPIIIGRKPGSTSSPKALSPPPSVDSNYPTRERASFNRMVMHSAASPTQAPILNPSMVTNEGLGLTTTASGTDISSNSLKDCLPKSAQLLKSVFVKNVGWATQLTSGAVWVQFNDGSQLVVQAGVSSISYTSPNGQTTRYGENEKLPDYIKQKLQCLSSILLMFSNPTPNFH
Sequence of Casein kinase I isoform gamma-1 (Homo sapiens) (Q9HCP0 whole entry, looked up, canonical isoform): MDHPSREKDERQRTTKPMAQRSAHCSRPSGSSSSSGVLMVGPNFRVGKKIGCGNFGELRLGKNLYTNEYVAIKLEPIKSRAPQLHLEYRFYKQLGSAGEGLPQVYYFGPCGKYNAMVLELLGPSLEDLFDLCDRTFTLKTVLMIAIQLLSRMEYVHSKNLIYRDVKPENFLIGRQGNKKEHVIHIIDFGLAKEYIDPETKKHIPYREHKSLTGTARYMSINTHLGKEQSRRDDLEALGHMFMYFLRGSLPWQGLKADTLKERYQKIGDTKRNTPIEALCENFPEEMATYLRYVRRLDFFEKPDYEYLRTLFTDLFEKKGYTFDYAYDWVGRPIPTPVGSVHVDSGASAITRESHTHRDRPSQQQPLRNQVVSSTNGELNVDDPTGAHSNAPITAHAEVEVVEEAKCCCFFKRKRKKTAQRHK

**Q.** What does the source list for CC(C)(O)CNc1ncc(-c2ccnc(Nc3ccnc(Cl)c3)n2)c(CC2CC2)n1?
**A.** inhibition [1]: inactive; Activity [2]: 108%; inhibition [3]: inactive; inhibition [4]: inactive; inhibition [5]: inactive; inhibition [6]: inactive; inhibition [7]: inactive; inhibition [8]: inactive; Activity [9]: 111%; inhibition [10]: inactive; inhibition [11]: inactive; inhibition [12]: inactive; inhibition [13]: inactive; inhibition [14]: inactive; inhibition [15]: inactive; inhibition [16]: inactive; Activity [17]: 133%; Activity [18]: 123%; Activity [19]: 111%; inhibition [20]: inactive; inhibition [21]: inactive; Activity [22]: 108%; inhibition [23]: inactive; inhibition [24]: inactive; Activity [25]: 88%; Activity [26]: 118%
